We go through 4 compounds from article PMC9535606 (Journal of Alzheimer's Disease Reports, 2022).

Data set [1] relates to primary rat cortical neurons. Briefly: 3-NP-induced neurotoxicity, cell survival by counting Hoechst-stained nuclei. To be noted: for Cell Survival (%): 0.5 mM for 24 h prior to 2.5 mM 3-NP for 24 h, Hoechst, % of control; for viability of cultured cortical neurons exposed to 3-NP: then 2.5 mM 3-NP 24 h. Type of data set: cell-based. In short, it runs like this: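 E18 Sprague-Dawley rat cortical neurons (DIV 7–9) were pretreated with test compound for 24 h, then given 2.5 mM 3-NP for 24 h. Cells were fixed in 4% paraformaldehyde and stained with Hoechst 33342 (1:1000 in PBS, 5–15 min). Nuclei with normal morphology were counted. Survival (%) = mean surviving cells ÷ concurrent control × 100%.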

Data set [2] relates to primary rat cortical neurons. Briefly: 3-NP-induced cellular ROS, CellROX fluorescence. The format is cell-based. To be noted: for ROS level compared with 3-NP-vehicle-treated group: 0.5 mM for 24 h prior to 2.5 mM 3-NP, LiCl p < 0.001, SB p < 0.01, LiBen p < 0.0001. In a few lines:
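Primary cortical cultures came from E18 Sprague-Dawley rat cortex and were used at DIV 7–9 (neuron-enriched). Cultures were pretreated with test compound (0, 0.5, 1 or 3 mM) for 24 h, then exposed to 2.5 mM 3-NP for another 24 h. CellROX Green reagent was added, cells were washed with PBS, and ROS were quantified as fluorescence (Ex 485/Em 520 nm), with confocal imaging.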

The subject of data set [3] is rat primary cortical neuronal culture. Put plainly: Oxygen glucose deprivation. Type of data set: cell-based. In short, it runs like this:
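For OGD, rat cortical cultures were rinsed into glucose- and pyruvate-free Neurobasal-A and held 1 h at 37 °C/5% CO2. They were then kept under 95% N2/5% CO2 (about 1.0% O2) for 4 h. Test compound was present either for the whole 53 h (0–5 mM) or only for 48 h post-OGD (0–3 mM). Viability was measured by MTT as % of the normoxic untreated control.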

The subject of a further data set is WT mice. Briefly: Chronic administration safety observations in WT mice. The format is in vivo, mouse. In short, it runs like this:
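Wild-type littermates dosed i.p. once daily from 5 months of age for 8 months with test compound in 0.9% saline (n = 27) or saline vehicle (n = 23). Dose 256 mg/kg/day for 5 months, then 200 mg/kg/day. Barnes maze at 5, 7, 10 and 13 months, scored as probe-trial target-quadrant time over total exploring time. Body weight and survival followed to 16 months.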

In data set [4] the test system is rat primary cortical neurons. Put plainly: Neurogenesis, BrdU/NeuN immunostaining after Aβ25-35. To be noted: p < 0.0001. Type of data set: cell-based. In a few lines:
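Aβ25-35 was pre-aggregated at 37 °C for 24 h and applied to E18 rat cortical cultures on coverslips for 2 days. Medium was then replaced with BrdU labelling solution plus test compound for 4 days at 37 °C. Cells were fixed in PFA, blocked in 2% BSA, permeabilised with 0.03% Triton X-100 and treated with 2 N HCl. They were stained for BrdU (1:250), NeuN (1:300) and Hoechst. Triple-positive cells were expressed as % of untreated control; mean ± SD, N=3, one-way ANOVA with Student-Newman-Keuls.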

Data set [5] in a line: Pharmacokinetics of lithium in rat plasma after single oral dose. To be noted: same molarity. Type of data set: in vivo. In a few lines: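 Male Sprague-Dawley rats (240–260 g, n=6/group) were fasted overnight and given a single gavage dose in PBS. Doses were test compound 255.3 mg/kg or sodium benzoate 287.9 mg/kg plus Li2CO3 74.2 mg/kg (equimolar). Jugular blood was drawn from 0 to 24 h into heparinised tubes, and plasma was separated at 2500×g for 15 min at 4 °C. Plasma was digested overnight in 2–5% nitric acid, filtered, and lithium measured by ICP-MS; concentration-time plots were used; mean ± SD.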

Data set [6] concerns rat primary cortical neurons. Put plainly: Aβ25-35-induced cytotoxicity, cell survival with or without MK-801. Type of data set: cell-based. To be noted: for cell survival rate: 10 μM Aβ25-35 for 2 days, then 1 mM for 4 days; for protective effect against Aβ25-35 in the presence vs absence of MK-801: MK-801 10 μM, SB 1 mM, LiBen 0.5 and 1 mM.
The test system of data set [7] is rat primary cortical neurons. Briefly: Mitochondrial respiration, Seahorse XF Cell Mito Stress Test. The format is cell-based. To be noted: 3 mM. In a few lines:
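Rat primary cortical neurons on XF96 plates were pretreated with test compound (3 mM) for 24 h. They were then moved to XF assay medium for 1 h at 37 °C without CO2. Oxygen consumption rate was recorded on an XF96 analyser with serial oligomycin, FCCP and rotenone/antimycin A injections. Basal respiration, ATP production, proton leak and spare capacity were derived; mean ± SD, N=3.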

In data set [8] the test system is APP/PS1 mice. Put plainly: Amyloid plaque number in brain, Congo red staining. To be noted: APP/PS1 mice at 16 months of age, AD/LiBen vs AD/Veh; p < 0.05. The format is in vivo, mouse.
For data set [9], the system named is APP/PS1 mice. Briefly: Prepulse inhibition, sensorimotor gating. The format is in vivo, mouse. In a few lines: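 In APP/PS1 mice and WT littermates, test compound in 0.9% saline was given i.p. once daily from 5 months of age. The dose was 256 mg/kg/day for 5 months, then lowered to 200 mg/kg/day. Saline-vehicle groups served as controls. Behavioural testing took place at 5 (pre-dose), 7, 10 and 13 months of age.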

The conditions of data set [10]: US FDA and JECFA of WHO; cited from earlier work.
Where [11] appears, read: 24 h, compared with SB or LiCl treatment.

`O=C(O)CC[N+](=O)[O-]` [3-NP, 3-nitropropionic acid, reference compound]: the neuronal cell death in data set [1] (3-NP 2.5 mM alone) is given as roughly 50%. The “ROS level (fluorescent intensity) increase compared to control” value in data set [2] (3-NP 2.5 mM, 24 h, p < 0.05) was determined as 57.5%.

For `O=C([O-])c1ccccc1.[Li+]` [LiBen, lithium benzoate], in data set [3] (3 mM LiBen present for 53 hrs of the whole culture period), the “OGD-induced cell death / cell viability” value is “significantly recovered and comparable to the normoxia group”. Besides, in [3] (5 mM LiBen, 53 hrs), the “cell survival in normoxia group” value is “also reduced” and the “neuroprotective property under OGD” value is “vanished”. Also, the OGD-induced cell death result in data set [3] (LiBen 0.3 to 3 mM added for 48 hrs post-OGD, vs 0 mM group) is listed as “significantly alleviates OGD-induced cell death”. Also, the “body weight change during the experimental period” value in the data set on WT mice (WT mice, chronic administration) is on record as “without significant body weight change”. Also, the survival entry in the data set with WT mice (WT mice, chronic administration, termination time point of the experiment) is given as “at least 16 months”. The “toxicity of chronic use” value in the data set on WT mice (within the tested dose range (256, later 200 mg/kg/day i.p.)) is reported as “did not display any toxicity”. For the same compound, the “neurogenesis (BrdU+/NeuN+ cells) vs corresponding control” value in data set [4] (Aβ25-35 exposure, then 0.5 mM for 4 days) is given as “significantly improve neurogenesis”. In addition, the “neurogenesis (BrdU+/NeuN+ cells) vs corresponding control” value in data set [4] (No Aβ25-35 exposure, 0.5 mM for 4 days) is on record as “significantly improve neurogenesis”. In addition, in data set [5], the “AUC of lithium compared with the SB + Li2CO3 mixture group” value is reported as “also higher” and the “Cmax of lithium compared with the SB + Li2CO3 mixture group” value is “significantly higher”. The “Cell Survival (%)” value in [1] stood at 79.0%. Moreover, the “viability of cultured cortical neurons exposed to 3-NP” value in data set [1] (LiBen 1 mM 24 h, p < 0.005 vs 3-NP alone) is on record as “significantly increase”. Besides, the “viability of cultured cortical neurons exposed to 3-NP” value in data set [1] (LiBen 3 mM 24 h, p < 0.001 vs 3-NP alone) was “significantly increase”. In addition, the “viability of cultured cortical neurons in the absence of 3-NP” value in data set [1] (LiBen 1 or 3 mM, no 3-NP) is “the difference was not revealed”. Besides, in data set [6], the cell survival rate turned out to be 85.1% and the “protective effect against Aβ25-35 in the presence vs absence of MK-801” value is given as “no differences were observed”. Further, in data set [7] (setting [11]), the ATP production result is given as “more reduction” and the proton leak result is given as “more reduction”. Also, in data set [7] (24 h pre-treatment), the spare respiratory capacity result was “increasing tendency”. The “basal oxygen consumption rate” value in data set [7] (24 h pre-treatment, did not reach the significant level) is “reduced more basal oxygen consumption rate than the other treatment groups”. Besides, the “ROS level compared with 3-NP-vehicle-treated group” value in data set [2] is on record as “much more significant”. For the same compound, in the data set on APP/PS1 mice [8], the “decrease in number of plaques in cortex” value was found to be 21.8% and the “decrease in number of plaques in hippocampus” value came to 27.8%. Besides, the “improvement of PPI deficit” value in the data set with APP/PS1 mice [9] (APP/PS1 mice at 13 months of age) was “reached significant level”. For the same compound, in the data set with APP/PS1 mice [9] (APP/PS1 mice, i.p. once daily from 5 months of age, tested at 7, 10, 13 months), the “prepulse inhibition (PPI)” value is “normal PPI at all time points”.

For the compound `[Cl-].[Li+]` [LiCl, lithium chloride, reference compound], the “Cell Survival (%)” value in data set [1] is reported as 61.5%. The same compound yielded a cell survival rate in [6] of 74.0%. Moreover, in data set [7] (24 h pre-treatment), the spare respiratory capacity result is given as “less effective than LiBen”. The “ROS level compared with 3-NP-vehicle-treated group” value in data set [2] was “significant decreases”.

With `O=C([O-])c1ccccc1.[Na+]` [SB, Sodium benzoate], in [10], the “acceptable daily intake level” value is given as 5 mg/kg body weight. For the same compound, the “Cell Survival (%)” value in data set [1] turned out to be 67.1%. In addition, in [6], the cell survival rate was 70.7% and the “protective effect against Aβ25-35 in the presence vs absence of MK-801” value is “blocked by MK-801”. Also, the spare respiratory capacity entry in [7] (24 h pre-treatment) was “less effective than LiBen”. Besides, the “ROS level compared with 3-NP-vehicle-treated group” value in data set [2] is “significant decreases”.
